Activity calls are given as the source filed them. No cut-off for these calls is given here.
Key:
[1] = target: Trypanothione reductase (Trypanosoma cruzi) (UniProt P28593); assay: Inhibition of Trypanosoma cruzi trypanothione reductase at 5 uM using 40 uM trypanothione disulfide as substrate by spectrophotometric method relative to control
How it was run: (§1)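 TcTryR (about 2 nM) in 40 mM HEPES, 1 mM EDTA, pH 7.5, 100 µM NADPH; inhibitor at fixed 2 or 5 µM (screening range 1–5 µM) from DMSO stock; TS2 fixed at 40 or 100 µM; absorbance decrease monitored; percent inhibition versus DMSO control.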

[2] = target: Trypanothione reductase (Trypanosoma cruzi) (UniProt P28593); assay: Inhibition of Trypanosoma cruzi trypanothione reductase at 5 uM using 100 uM trypanothione disulfide as substrate by spectrophotometric method relative to control; how it was run: as §1
[3] = target: Rhodesain (Trypanosoma brucei rhodesiense) (UniProt Q95PM0); assay: Inhibition of Trypanosoma brucei rhodesiense rhodesain at 20 uM using Cbz-Phe-Arg-AMC as substrate measured for 5 mins by spectrofluorometric analysis relative to control
How it was run: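 Rhodesain in 50 mM sodium acetate pH 5.5 with 5 mM DTT, 5 mM EDTA, 200 mM NaCl; inhibitor 20 µM, substrate Cbz-Phe-Arg-AMC; AMC fluorescence (ex 380/em 460 nm) followed 5 min; activity from slopes of fluorescence vs time versus DMSO control; run in duplicate.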

[4] = test system: Trypanosoma brucei brucei; assay: Antitrypanosomal activity against Trypanosoma brucei brucei TC221 after 48 hrs by alamar blue assay; type: functional; settings: TC221, 48 h
How it was run: (§2)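 T. b. brucei TC221 bloodstream-form proliferation measured by alamarBlue (resazurin reduced to resorufin by living cells); 48 h and 72 h read-outs. IC50 derived per Räz et al. method; each compound tested in duplicate, mean of two values.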

[5] = target: Trypanothione reductase (Trypanosoma cruzi) (UniProt P28593); assay: Inhibition of Trypanosoma cruzi trypanothione reductase at 50 uM using 100 uM trypanothione disulfide as substrate by spectrophotometric method relative to control
Rhodesain = Rhodesain (Trypanosoma brucei rhodesiense, UniProt Q95PM0); assay: Inhibition of Trypanosoma brucei rhodesiense rhodesain using Cbz-Phe-Arg-AMC as substrate measured for 10 mins by spectrofluorometric analysis
Leishmania infantum = assay: Antileishmanial activity against Leishmania infantum; type: functional
[6] = test system: Trypanosoma brucei brucei; assay: Antitrypanosomal activity against Trypanosoma brucei brucei TC221 after 72 hrs by alamar blue assay; type: functional; settings: TC221, 72 h; how it was run: as §2
[7] = target: Trypanothione reductase (Trypanosoma cruzi) (UniProt P28593); assay: Inhibition of Trypanosoma cruzi trypanothione reductase at 2 uM using 40 uM trypanothione disulfide as substrate by spectrophotometric method relative to control; how it was run: as §1
[8] = target: Rhodesain (Trypanosoma brucei rhodesiense) (UniProt Q95PM0); assay: Inhibition of Trypanosoma brucei rhodesiense rhodesain using Cbz-Phe-Arg-AMC as substrate by spectrofluorometric analysis
[9] = target: Trypanothione reductase (Trypanosoma cruzi) (UniProt P28593); assay: Inhibition of Trypanosoma cruzi trypanothione reductase at 2 uM using 100 uM trypanothione disulfide as substrate by spectrophotometric method relative to control; how it was run: as §1
[10] = Selectivity index, ratio of IC50 for mouse J774.1 cells to IC50 for Trypanosoma brucei brucei TC221 measured after 48 hrs; type: toxicity; settings: J774.1 cells (versus Trypanosoma brucei brucei TC221), read-out: Ratio IC50
How it was run: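 Selectivity index computed as IC50 (J774.1 macrophages, alamarBlue) divided by IC50 (T. b. brucei TC221, alamarBlue); duplicate determinations, means used.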

Trypanosoma brucei [11] = assay: Inhibition of Trypanosoma brucei trypanothione reductase at 5 uM using 40 uM trypanothione disulfide as substrate by spectrophotometric method relative to control
How it was run: (§3)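 TbTryR (about 2 nM) in 40 mM HEPES, 1 mM EDTA, pH 7.5 with 100 µM NADPH; inhibitor 5 µM from DMSO stock, fixed TS2 at 100 or 40 µM; NADPH consumption followed as absorbance decrease; inhibition relative to DMSO control.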

[12] = Inhibition of trypanothione reductase
[13] = Mixed-type inhibition of Trypanosoma brucei trypanothione reductase assessed as enzyme-substrate complex using varying levels of trypanothione disulfide as substrate by Lineweaver-burk plot analysis
How it was run: (§4)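 TbTryR kinetics in HEPES/EDTA pH 7.5 with 100 µM NADPH; TS2 varied 20–200 µM at several inhibitor levels, DMSO control; Lineweaver-Burk plots; Ki and Ki' fitted.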

[14] = Stability of the compound; type: physicochemical
J774.1 = assay: Cytotoxicity against mouse J774.1 cells after 24 hrs by alamar blue assay; type: cell-based; settings: J774.1, 24 h
Trypanosoma brucei [15] = assay: Inhibition of Trypanosoma brucei trypanothione reductase at 5 uM using 100 uM trypanothione disulfide as substrate by spectrophotometric method relative to control; how it was run: as §3
[16] = Mixed-type inhibition of Trypanosoma brucei trypanothione reductase assessed as enzyme-substrate-inhibitor complex using varying levels of trypanothione disulfide as substrate by Lineweaver-burk plot analysis; how it was run: as §4
[17] = target: Rhodesain (Trypanosoma brucei rhodesiense) (UniProt Q95PM0); assay: Inhibition of Trypanosoma brucei rhodesiense rhodesain assessed as second-order rate constant using Cbz-Phe-Arg-AMC as substrate measured for 10 mins by spectrofluorometric analysis

Chain of Trypanothione reductase (Trypanosoma cruzi) (P28593 whole entry, looked up): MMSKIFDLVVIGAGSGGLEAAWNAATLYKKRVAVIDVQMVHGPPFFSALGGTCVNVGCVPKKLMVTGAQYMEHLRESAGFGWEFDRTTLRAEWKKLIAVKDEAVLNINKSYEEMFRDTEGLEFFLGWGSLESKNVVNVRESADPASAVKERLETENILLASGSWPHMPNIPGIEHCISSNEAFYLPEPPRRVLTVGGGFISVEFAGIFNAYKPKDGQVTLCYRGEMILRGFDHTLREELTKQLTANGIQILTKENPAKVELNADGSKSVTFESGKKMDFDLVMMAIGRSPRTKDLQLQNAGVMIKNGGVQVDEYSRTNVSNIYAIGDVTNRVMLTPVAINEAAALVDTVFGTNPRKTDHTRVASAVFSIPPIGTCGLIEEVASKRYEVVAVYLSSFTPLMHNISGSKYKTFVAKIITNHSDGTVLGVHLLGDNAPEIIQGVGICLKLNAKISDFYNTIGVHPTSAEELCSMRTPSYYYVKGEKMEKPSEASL
Chain of Rhodesain (Trypanosoma brucei rhodesiense) (Q95PM0 1-450): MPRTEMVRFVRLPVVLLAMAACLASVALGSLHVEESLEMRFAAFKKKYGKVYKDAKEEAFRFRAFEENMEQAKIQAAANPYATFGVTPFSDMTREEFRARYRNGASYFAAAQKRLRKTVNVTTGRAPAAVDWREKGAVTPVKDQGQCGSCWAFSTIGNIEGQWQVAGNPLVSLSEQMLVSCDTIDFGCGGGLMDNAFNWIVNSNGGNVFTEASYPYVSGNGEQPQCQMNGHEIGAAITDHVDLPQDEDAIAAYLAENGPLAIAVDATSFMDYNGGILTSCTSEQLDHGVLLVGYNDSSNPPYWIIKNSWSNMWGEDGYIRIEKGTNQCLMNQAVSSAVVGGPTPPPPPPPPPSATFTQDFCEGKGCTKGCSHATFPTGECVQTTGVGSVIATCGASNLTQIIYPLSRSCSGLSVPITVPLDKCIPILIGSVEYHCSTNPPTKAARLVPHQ
Chain of Rhodesain (Q95PM0 whole entry): as the sequence (Q95PM0 1-450) above

Row | SMILES | inhibition [1] [%] | inhibition [2] [%] | inhibition [3] [%] | IC50 [4] [nM] | inhibition [5] [%] | IC50 (Rhodesain) [nM] | Activity (Leishmania infantum) | IC50 [6] [nM] | inhibition [7] [%] | inhibition [8] | inhibition [9] [%] | selectivity ratio at 48 h [10] | inhibition (Trypanosoma brucei [11]) [%] | inhibition [12] | Ki [13] [nM] | Stability [14] | IC50 (J774.1) [nM] | inhibition (Trypanosoma brucei [15]) [%] | Ki [16] [nM] | K [17] [M⁻¹ s⁻¹]
1 | c1ccc2c(NCCCCCCCCNc3c4c(nc5ccccc35)CCCC4)c3c(nc2c1)CCCC3 | 73.3 to 78.3 | 64.4 to 68.5 | 87 | 400 | 100 | 16900 | Active | 660 | 45 to 46.7 | Dose-dependent effect | 28.8 to 32.9 | – | – | – | – | – | – | – | – | –
2 | C1=Cc2c(nc3ccccc3c2NCCCCCCCNc2c3c(nc4ccccc24)CCC=C3)CC1 | – | – | – | 10 | – | – | Active | 10 | – | – | – | 152 | 47 | Active | 1200 | Stable | 1500 | 53 | 12000 | –
3 | c1ccc2c(NCCCCCCCNc3c4c(nc5ccccc35)CCCC4)c3c(nc2c1)CCCC3 | 66.4 | 51 to 55 | 44 | 160 | – | – | Active | 590 | 34.4 to 37.8 | – | 23.2 to 25.8 | – | 66 | – | – | – | – | 53 | – | –
4 | CN1CCN(C(=O)N[C@@H](Cc2ccccc2)C(=O)N[C@H](/C=C/S(=O)(=O)c2ccccc2)CCc2ccccc2)CC1 | – | – | – | – | – | – | – | – | – | – | – | – | – | – | – | – | – | – | – | 500000

Source: ChEMBL document CHEMBL4052757, “Bistacrines as potential antitrypanosomal agents” (Bioorg Med Chem, 2017)
